pIC50: −log10 of the molar value. Converted amounts (≈) assume the structure as drawn.
How the values were obtained:
[1] = tested on: Providencia rettgeri; experiment: Antibacterial activity against Providencia rettgeri W1008 assessed as growth inhibition at 128 to 0.002 mg/L incubated for 18 hrs at 37 degC by agar dilution method; format: functional; conditions: W1008, 18 h
Summary of the method: (§1)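 Agar dilution on Mueller Hinton agar per Japanese Society of Chemotherapy standard method; about 10⁴ cfu inoculated onto plates holding two-fold dilution series; incubation 37°C, 18 h; MIC read as growth endpoint.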

[2] = tested on: Klebsiella pneumoniae; experiment: Antibacterial activity against Klebsiella pneumoniae KC-1 assessed as growth inhibition at 128 to 0.002 mg/L incubated for 18 hrs at 37 degC by agar dilution method; format: functional; conditions: KC-1, 18 h; summary of the method: as §1
[3] = tested on: Proteus vulgaris; experiment: Antibacterial activity against Proteus vulgaris IFO3167 assessed as growth inhibition at 128 to 0.002 mg/L incubated for 18 hrs at 37 degC by agar dilution method; format: functional; conditions: IFO3167, 18 h; summary of the method: as §1
[4] = tested on: Enterobacter cloacae; experiment: Antibacterial activity against Enterobacter cloacae IFO13535 assessed as growth inhibition at 128 to 0.002 mg/L incubated for 18 hrs at 37 degC by agar dilution method; format: functional; conditions: IFO13535, 18 h; summary of the method: as §1
[5] = tested on: Escherichia coli; experiment: Antibacterial activity against Escherichia coli NIHJ assessed as growth inhibition at 128 to 0.002 mg/L incubated for 18 hrs at 37 degC by agar dilution method; format: functional; summary of the method: as §1
[6] = tested on: Escherichia coli; experiment: Antibacterial activity against Escherichia coli 177 assessed as growth inhibition at 128 to 0.002 mg/L incubated for 18 hrs at 37 degC by agar dilution method; format: functional; conditions: Escherichia coli, 177, 18 h; summary of the method: as §1
[7] = tested on: Escherichia coli; experiment: Antibacterial activity against Escherichia coli KC-14 assessed as growth inhibition at 128 to 0.002 mg/L incubated for 18 hrs at 37 degC by agar dilution method; format: functional; conditions: KC-14, 18 h; summary of the method: as §1
[8] = tested on: Serratia marcescens; experiment: Antibacterial activity against Serratia marcescens T-55 assessed as growth inhibition at 128 to 0.002 mg/L incubated for 18 hrs at 37 degC by agar dilution method; format: functional; conditions: T-55, 18 h; summary of the method: as §1
[9] = tested on: Salmonella typhimurium; experiment: Antibacterial activity against Salmonella typhimurium IFO13245 assessed as growth inhibition at 128 to 0.002 mg/L incubated for 18 hrs at 37 degC by agar dilution method; format: functional, Salmonella enterica subsp. enterica serovar Typhimurium; conditions: Salmonella enterica, IFO13245, 18 h; summary of the method: as §1
[10] = tested on: Klebsiella pneumoniae; experiment: Antibacterial activity against Klebsiella pneumoniae DT-S assessed as growth inhibition at 128 to 0.002 mg/L incubated for 18 hrs at 37 degC by agar dilution method; format: functional; summary of the method: as §1
[11] = tested on: Citrobacter freundii; experiment: Antibacterial activity against Citrobacter freundii IFO1268 assessed as growth inhibition at 128 to 0.002 mg/L incubated for 18 hrs at 37 degC by agar dilution method; format: functional; conditions: IFO1268, 18 h; summary of the method: as §1
[12] = tested on: Proteus mirabilis; experiment: Antibacterial activity against Proteus mirabilis IFO3849 assessed as growth inhibition at 128 to 0.002 mg/L incubated for 18 hrs at 37 degC by agar dilution method; format: functional; conditions: IFO3849, 18 h; summary of the method: as §1
[13] = tested on: Acinetobacter calcoaceticus; experiment: Antibacterial activity against Acinetobacter calcoaceticus Ac-54 assessed as growth inhibition at 128 to 0.002 mg/L incubated for 18 hrs at 37 degC by agar dilution method; format: functional; conditions: Ac-54, 18 h; summary of the method: as §1
[14] = tested on: Morganella morganii; experiment: Antibacterial activity against Morganella morganii W1026 assessed as growth inhibition at 128 to 0.002 mg/L incubated for 18 hrs at 37 degC by agar dilution method; format: functional; conditions: W1026, 18 h; summary of the method: as §1
[15] = tested on: Serratia marcescens; experiment: Antibacterial activity against Serratia marcescens IFO3736 assessed as growth inhibition at 128 to 0.002 mg/L incubated for 18 hrs at 37 degC by agar dilution method; format: functional; conditions: IFO3736, 18 h; summary of the method: as §1
[16] = tested on: Pseudomonas aeruginosa; experiment: Antibacterial activity against Pseudomonas aeruginosa IFO3445 assessed as growth inhibition at 128 to 0.002 mg/L incubated for 18 hrs at 37 degC by agar dilution method; format: functional; conditions: IFO3445, 18 h; summary of the method: as §1
[17] = Drug excretion in Sprague-Dawley rat bile assessed as unmetabolized form at 5 mg/kg, iv after 24 hrs by HPLC; format: ADME, organism-based; conditions: read-out: Drug excretion
Summary of the method: (§2)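 Six-week male Sprague-Dawley rats, fasted overnight; oral dose suspended in 0.5% methylcellulose, iv dose dissolved in 0.04 N NaOH. Urine from intact rats in metabolic cages, bile from bile duct-cannulated rats, 0–24 h. Bile alkaline-hydrolysed (1 N NaOH, 37°C, 1 h) to convert glucuronides; HPLC with UV 290 nm and internal standard; % of dose; mean ± S.D., three rats.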

[18] = Drug excretion in Sprague-Dawley rat bile assessed as unmetabolized form at 10 mg/kg, po after 24 hrs by HPLC; format: ADME, organism-based; conditions: read-out: Drug excretion; summary of the method: as §2
[19] = Drug excretion in Sprague-Dawley rat assessed as unmetabolized form at 5 mg/kg, iv after 24 hrs by HPLC; format: ADME, organism-based; conditions: in vivo, read-out: Drug excretion; summary of the method: as §2
[20] = Drug excretion in Sprague-Dawley rat at 10 mg/kg, po after 24 hrs by HPLC; format: ADME, organism-based; conditions: in vivo, read-out: Drug excretion; summary of the method: as §2
[21] = target: DNA gyrase (Escherichia coli, UniProt P0AES4+P0AES6); experiment: Inhibition of Escherichia coli DNA gyrase preincubated for 5 mins at 37 degC before addition of relaxed pBR322 as substrate by supercoiling assay; format: protein-complex assay
[22] = Oral drug absorption in Sprague-Dawley rat at 10 mg/kg, po after 24 hrs by HPLC; format: ADME, organism-based; conditions: in vivo
Summary of the method: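 Absorption rate computed as total urinary plus biliary excretion (% of dose, summed means) after oral dosing divided by total after iv dosing; excretion measured in fasted male Sprague-Dawley rats by HPLC over 24 h, bile glucuronides alkaline-hydrolysed.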

[23] = Drug excretion in Sprague-Dawley rat urine at 10 mg/kg, po after 24 hrs by HPLC; format: ADME, organism-based; conditions: read-out: Drug excretion; summary of the method: as §2
[24] = Drug excretion in Sprague-Dawley rat urine at 5 mg/kg, iv after 24 hrs by HPLC; format: ADME, organism-based; conditions: read-out: Drug excretion; summary of the method: as §2
[25] = tested on: Pseudomonas aeruginosa; experiment: Antibacterial activity against Pseudomonas aeruginosa E-2 assessed as growth inhibition at 128 to 0.002 mg/L incubated for 18 hrs at 37 degC by agar dilution method; format: functional; conditions: E-2, 18 h; summary of the method: as §1
[26] = tested on: Pseudomonas aeruginosa; experiment: Antibacterial activity against Pseudomonas aeruginosa 15846 assessed as growth inhibition at 128 to 0.002 mg/L incubated for 18 hrs at 37 degC by agar dilution method; format: functional; conditions: Pseudomonas aeruginosa, 15846, 18 h; summary of the method: as §1
[27] = Passive permeability of the compound after 5 hrs at 25 degC by PAMPA assay; format: physicochemical; conditions: read-out: Peff
Summary of the method: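 PAMPA: 10 µM compound in PBS with 5% MeOH in donor, PBS acceptor; 25°C, 5 h; both sides quantified by HPLC; Peff derived from donor/acceptor concentrations, volumes, 0.3 cm² filter area and 18,000 s; mean ± S.D., n=3.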

[28] = Solubility of the compound in JP2 solution at pH 6.8 after 24 hrs at 25 degC by HPLC; format: physicochemical
Summary of the method: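 Excess solid shaken in JP2 (50 mM potassium dihydrogenphosphate, pH 6.8) at 25°C for 24 h to equilibrium, filtered 0.45 µm; filtrate concentration by reversed-phase UPLC, UV 290 nm; mean ± S.D., n=3.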

Compound | MIC [1] [µg/mL] | MIC [2] [µg/mL] | MIC [3] [µg/mL] | MIC [4] [µg/mL] | MIC [5] [ng/mL] | MIC [6] [ng/mL] | MIC [7] [ng/mL] | MIC [8] [µg/mL] | MIC [9] [µg/mL] | MIC [10] [µg/mL] | MIC [11] [µg/mL] | MIC [12] [µg/mL] | MIC [13] [µg/mL] | MIC [14] [µg/mL] | MIC [15] [µg/mL] | MIC [16] [µg/mL] | dose excreted at 24 h [17] [%] | dose excreted at 24 h [18] [%] | dose excreted at 24 h [19] [%] | dose excreted at 24 h [20] [%] | other results
C[C@H]1COc2c(N3CCN(C)CC3)c(F)cc3c(=O)c(C(=O)O)cn1c23.C[C@H]1COc2c(N3CCN(C)CC3)c(F)cc3c(=O)c(C(=O)O)cn1c23.O [LEVOFLOXACIN] | 0.12 | 0.12 | 0.12 | 0.12 | 19 | 19 | 19 | 0.12 | 0.12 | 0.12 | 0.12 | 0.12 | 0.12 | 0.12 | 0.12 |  |  |  |  |  | 
CNC1CN(c2c(F)cc3c(=O)c(C(=O)O)cn(-c4nc(N)c(F)cc4F)c3c2C)C1 | 0.077 (≈ 0.178 µM) | 0.077 (≈ 0.178 µM) | 0.077 (≈ 0.178 µM) | 0.077 (≈ 0.178 µM) | 6 (≈ 0.0138 µM) | 6 (≈ 0.0138 µM) | 6 (≈ 0.0138 µM) | 0.077 (≈ 0.178 µM) | 0.077 (≈ 0.178 µM) | 0.077 (≈ 0.178 µM) | 0.077 (≈ 0.178 µM) | 0.077 (≈ 0.178 µM) | 0.077 (≈ 0.178 µM) | 0.077 (≈ 0.178 µM) | 0.077 (≈ 0.178 µM) | 0.077 (≈ 0.178 µM) | 41 | 16 | 90 | 28 | pIC50 [21]: 6.26; Fa at 24 h [22]: 31%; dose excreted at 24 h [23]: 13%; dose excreted at 24 h [24]: 49%; MIC [25]: 0.077 µg/mL (≈ 0.178 µM); MIC [26]: 0.077 µg/mL (≈ 0.178 µM); Papp at 5 h [27]: 0.19 ×10⁻⁶ cm/s; solubility at 24 h [28]: 3.1 µg/mL (≈ 7.15 µM)
Cc1c(N2CC(N)C2)c(F)cc2c(=O)c(C(=O)O)cn(-c3nc(N)c(F)cc3F)c12 | 0.061 (≈ 0.145 µM) | 0.061 (≈ 0.145 µM) | 0.061 (≈ 0.145 µM) | 0.061 (≈ 0.145 µM) | 4 (≈ 0.00954 µM) | 4 (≈ 0.00954 µM) | 4 (≈ 0.00954 µM) | 0.061 (≈ 0.145 µM) | 0.061 (≈ 0.145 µM) | 0.061 (≈ 0.145 µM) | 0.061 (≈ 0.145 µM) | 0.061 (≈ 0.145 µM) | 0.061 (≈ 0.145 µM) | 0.061 (≈ 0.145 µM) | 0.061 (≈ 0.145 µM) | 0.061 (≈ 0.145 µM) | 41 | 4.2 | 85 | 8.2 | pIC50 [21]: 6.54; Fa at 24 h [22]: 9.6%; dose excreted at 24 h [23]: 4%; dose excreted at 24 h [24]: 44%; MIC [25]: 0.061 µg/mL (≈ 0.145 µM); MIC [26]: 0.061 µg/mL (≈ 0.145 µM); Papp at 5 h [27]: 0.12 ×10⁻⁶ cm/s; solubility at 24 h [28]: 27 µg/mL (≈ 64.4 µM)
